This is an account of results in ChEMBL document CHEMBL3797175, “Discovery of 6-(difluoro(6-(4-fluorophenyl)-[1,2,4]triazolo[4,3-b][1,2,4]triazin-3-yl)methyl)quinoline as a highly potent and selective c-Met inhibitor” (Eur J Med Chem, 2016).

One series relates to MKN-45. The series can be described thus: Antitumor activity against human MKN45 cells xenografted in po dosed athymic nude mouse assessed as tumor growth inhibition administered bid for 21 days measured twice a week during compound dosing. Type of series: functional, organism-based. An outline of the steps: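 Nude mice bearing s.c. tumours. Cells were first grown s.c. to 700–800 mm³, then 1.5 mm³ fragments were transplanted s.c. into the right flank. Mice were randomised at 100–200 mm³ (n=6 treated, n=12 vehicle) and dosed orally twice daily for 21 days. Caliper measurement twice weekly; TV = length×width²/2. TGI taken on the final day versus vehicle; Student's t test.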

The target of series [1] is Mast/stem cell growth factor receptor Kit (Homo sapiens) (UniProt P10721). The series can be described thus: Inhibition of recombinant c-Kit (unknown origin) using poly (Glu, Tyr) 4:1 as substrate at 1000 nM incubated for 60 mins by ELISA relative to control. An outline of the steps: (§1)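 Recombinant tyrosine kinases assayed on wells precoated with poly(Glu,Tyr)4:1 (20 µg/mL). ATP 10 µmol/L in HEPES pH 7.4 buffer with MgCl2, MnCl2, Na3VO4 and DTT; compound in 1% DMSO, 1% DMSO as control. Reaction 60 min at 37 °C. Phosphotyrosine detected with PY99 and HRP anti-mouse, o-phenylenediamine, A490. Inhibition % relative to control; two experiments.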
Chain of Mast/stem cell growth factor receptor Kit (Homo sapiens) (P10721 whole entry): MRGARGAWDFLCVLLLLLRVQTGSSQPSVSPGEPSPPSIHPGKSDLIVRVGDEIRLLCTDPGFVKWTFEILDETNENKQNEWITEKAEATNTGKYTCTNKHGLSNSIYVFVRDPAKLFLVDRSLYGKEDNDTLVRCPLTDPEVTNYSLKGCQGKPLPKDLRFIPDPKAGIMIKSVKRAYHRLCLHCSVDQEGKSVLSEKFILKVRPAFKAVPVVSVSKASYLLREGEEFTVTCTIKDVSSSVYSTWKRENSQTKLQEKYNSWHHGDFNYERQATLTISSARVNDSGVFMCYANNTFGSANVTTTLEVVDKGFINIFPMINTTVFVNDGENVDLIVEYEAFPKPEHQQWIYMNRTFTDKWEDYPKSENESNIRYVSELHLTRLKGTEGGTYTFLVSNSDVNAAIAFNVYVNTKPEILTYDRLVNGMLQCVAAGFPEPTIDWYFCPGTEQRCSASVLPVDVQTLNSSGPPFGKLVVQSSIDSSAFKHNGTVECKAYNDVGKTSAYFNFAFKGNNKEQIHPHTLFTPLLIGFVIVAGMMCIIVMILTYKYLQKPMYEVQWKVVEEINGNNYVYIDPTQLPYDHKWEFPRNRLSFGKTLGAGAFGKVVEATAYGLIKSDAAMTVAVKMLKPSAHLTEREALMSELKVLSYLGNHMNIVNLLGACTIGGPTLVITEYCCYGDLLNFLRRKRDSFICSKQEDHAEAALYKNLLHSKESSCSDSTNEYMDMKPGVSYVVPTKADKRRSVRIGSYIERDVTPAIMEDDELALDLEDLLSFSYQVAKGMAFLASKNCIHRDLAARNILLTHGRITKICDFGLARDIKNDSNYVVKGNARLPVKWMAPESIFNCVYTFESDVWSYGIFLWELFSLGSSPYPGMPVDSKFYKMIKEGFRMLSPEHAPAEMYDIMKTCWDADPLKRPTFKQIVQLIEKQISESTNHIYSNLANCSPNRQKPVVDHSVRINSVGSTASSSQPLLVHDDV

Series [2] is described as follows: Selectivity ratio of IC50 for human SMMC7721 cells to IC50 for human EBC1 cells. Type of series: ADME, cell-based. The settings on record: smmc-7721. An outline of the steps: (§2)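 Each cell line was seeded in 96-well plates, then exposed the next day to a range of compound concentrations for 72 h. Growth was read by SRB or MTT assay, and IC50 was fitted by a four-parameter concentration-response curve. Each concentration was run at least in triplicate, in at least 2 experiments. BaF3/TPR-Met are murine pre-B BaF3 cells transfected with TPR-MET cDNA and selected in puromycin.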

A short description of series [3]: Antiproliferative activity against human NCI-H3122 cells after 72 hrs by SRB or MTT assay. The series is classed as functional, cell-based. As to conditions: NCI-H3122, 72 h. An outline of the steps: (§3)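 Cells seeded, exposed next day to a range of concentrations for 72 h. Growth read by sulforhodamine B or MTT. IC50 from four-parameter concentration-response fit. Each concentration tested at least in triplicate, with at least 2 experiments.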
A general note: Formazan colour is commonly taken as a measure of viable cells.

A short description of series [4]: Selectivity ratio of IC50 for human Calu3 cells to IC50 for human EBC1 cells. Type of series: ADME, cell-based. The settings on record: calu-3. An outline of the steps: (§4)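 Both IC50s in each ratio come from one proliferation assay. Cells were seeded and exposed the next day to a range of concentrations for 72 h, then read by SRB or MTT. IC50s were fitted by four-parameter concentration–response, with each concentration at least in triplicate and at least 2 experiments. BaF3/TPR-Met is murine pre-B BaF3 transfected with TPR-MET and puromycin-selected.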

Series [5] can be described thus: Selectivity ratio of IC50 for human NCI-H226 cells to IC50 for mouse BAF3 cells expressing TPR-MET. Type of series: ADME, cell-based. An outline of the steps: as §4
Series [6] addresses Fibroblast growth factor receptor 1 (Homo sapiens) (UniProt P11362). In words: Inhibition of recombinant FGFR1 (unknown origin) using poly (Glu, Tyr) 4:1 as substrate at 1000 nM incubated for 60 mins by ELISA relative to control. An outline of the steps: as §1
Series [7] in a line: Antiproliferative activity against human Bel7404 cells after 72 hrs by SRB or MTT assay. Type of series: functional, cell-based. As to conditions: BEL-7404, 72 h. Summed up:
as §3

Series [8] is described as follows: Selectivity ratio of IC50 for human SGC7901 cells to IC50 for human EBC1 cells. The series is classed as ADME, cell-based. The settings on record: sgc-7901. Summed up: as §2
A short description of series [9]: Selectivity ratio of IC50 for human NCI-H226 cells to IC50 for human MKN45 cells. Type of series: ADME, cell-based. Summed up: as §4
Series [10] concerns the target T1, Hepatocyte growth factor receptor (Homo sapiens, UniProt P08581). The series can be described thus: Inhibition of c-Met in human EBC1 cells assessed as reduction in ERK phosphorylation at Threonine 202 at 10 nM after 1 hr by Western blot analysis. Type of series: cell-based. An outline of the steps: (§5)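 EBC-1 or MKN45 cells treated with compound 1 h at 37 °C without HGF, then lysed in 1× SDS sample buffer. Lysates run on 10% SDS-PAGE and transferred to nitrocellulose. Probed with antibodies to c-Met, phospho-c-Met, phospho-ERK1/2, phospho-AKT, AKT and GAPDH, then HRP secondary. ECL detection.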
Background: In western blotting, separated proteins are transferred to a membrane and probed.

Series [11] is described as follows: Selectivity ratio of IC50 for human NCI-H661 cells to IC50 for human MKN45 cells. Type of series: ADME, cell-based. As to conditions: mkn-45. An outline of the steps: as §4
The target in series [12] is Vascular endothelial growth factor receptor 2 (Homo sapiens) (UniProt P35968). The series can be described thus: Inhibition of recombinant KDR (unknown origin) using poly (Glu, Tyr) 4:1 as substrate at 1000 nM incubated for 60 mins by ELISA relative to control. Summed up:
as §1

The target of series [13] is Hepatocyte growth factor receptor (Canis lupus familiaris) (UniProt Q75ZY9). The series can be described thus: Inhibition of c-Met in MDCK cells assessed as inhibition of HGF-induced cell scattering after 24 hrs by crystal violet staining based microscopic analysis. Summed up: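 MDCK cells, 1.5×10^3 per well, grown overnight, then given increasing compound concentrations plus HGF (100 ng/mL). Incubated 24 h at 37 °C, 5% CO2. Fixed in 4% paraformaldehyde 15 min, stained with 0.2% crystal violet and imaged by microscopy. Three independent experiments.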

Series [14] is described as follows: Selectivity ratio of IC50 for human NCI-HCC827 cells to IC50 for human EBC1 cells. Type of series: ADME, cell-based. Summed up: as §4
Series [15] deals with Proto-oncogene tyrosine-protein kinase Src (Homo sapiens) (UniProt P12931). In words: Inhibition of recombinant c-Src (unknown origin) using poly (Glu, Tyr) 4:1 as substrate at 1000 nM incubated for 60 mins by ELISA relative to control. An outline of the steps: as §1
Chain of Proto-oncogene tyrosine-protein kinase Src (Homo sapiens) (P12931 2-536 limits assumed): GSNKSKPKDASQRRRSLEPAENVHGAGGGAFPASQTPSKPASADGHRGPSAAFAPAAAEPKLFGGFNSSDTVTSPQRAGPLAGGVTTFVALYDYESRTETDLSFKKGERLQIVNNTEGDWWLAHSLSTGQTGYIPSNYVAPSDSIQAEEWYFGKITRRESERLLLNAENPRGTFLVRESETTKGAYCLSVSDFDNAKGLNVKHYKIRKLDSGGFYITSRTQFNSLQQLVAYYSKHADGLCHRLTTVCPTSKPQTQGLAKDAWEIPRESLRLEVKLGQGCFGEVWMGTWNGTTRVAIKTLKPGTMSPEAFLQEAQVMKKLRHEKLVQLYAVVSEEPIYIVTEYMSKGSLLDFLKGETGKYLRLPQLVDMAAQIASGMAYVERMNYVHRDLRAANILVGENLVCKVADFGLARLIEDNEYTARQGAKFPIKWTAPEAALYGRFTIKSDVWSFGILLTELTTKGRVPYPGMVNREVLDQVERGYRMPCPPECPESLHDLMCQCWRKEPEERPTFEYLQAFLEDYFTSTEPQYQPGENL
A general note: An ELISA detects its analyte on a solid surface through an enzyme-linked reagent.

In the next series the test system is AGS. In words: Antiproliferative activity against human AGS cells after 72 hrs by SRB or MTT assay. The series is classed as functional, cell-based. Summed up: as §3
The target of series [16] is Vascular endothelial growth factor receptor 1 (Homo sapiens) (UniProt P17948). In words: Inhibition of recombinant FLT1 (unknown origin) using poly (Glu, Tyr) 4:1 as substrate at 1000 nM incubated for 60 mins by ELISA relative to control. An outline of the steps: as §1
Series [17] in a line: Antiproliferative activity against human NCI-HCC827 cells after 72 hrs by SRB or MTT assay. Type of series: functional, cell-based. The settings on record: HCC827, 72 h. Summed up: as §3
A short description of series [18]: Selectivity ratio of IC50 for human SNU16 cells to IC50 for human MKN45 cells. The series is classed as ADME, cell-based. As to conditions: snu-16.
Series [19] can be described thus: Selectivity ratio of IC50 for human SNU16 cells to IC50 for mouse BAF3 cells expressing TPR-MET. Type of series: ADME, cell-based.
For series [20], the target named is T1, Hepatocyte growth factor receptor. In words: Inhibition of c-Met phosphorylation at Tyrosine 1235 in human EBC1 cells at 10 nM after 1 hr by Western blot analysis. The series is classed as cell-based. An outline of the steps:
as §5

Another series relates to MDA-MB-231. The series can be described thus: Antiproliferative activity against human MDA-MB-231 cells after 72 hrs by SRB or MTT assay. Type of series: functional, cell-based. The settings on record: MDA-MB-231, 72 h. Summed up: as §3
In the next series the test system is NCI-H460. The series can be described thus: Antiproliferative activity against human NCI-H460 cells after 72 hrs by SRB or MTT assay. Type of series: functional, cell-based. The settings on record: NCI-H460, 72 h. Summed up:
as §3

SMILES strings stand for the structures. Calls of active or inactive are those of the source. The calls are words filed in the database; no cut-off is given here. Bounds are passed on as bounds.

T1 sequence (P08581 whole entry): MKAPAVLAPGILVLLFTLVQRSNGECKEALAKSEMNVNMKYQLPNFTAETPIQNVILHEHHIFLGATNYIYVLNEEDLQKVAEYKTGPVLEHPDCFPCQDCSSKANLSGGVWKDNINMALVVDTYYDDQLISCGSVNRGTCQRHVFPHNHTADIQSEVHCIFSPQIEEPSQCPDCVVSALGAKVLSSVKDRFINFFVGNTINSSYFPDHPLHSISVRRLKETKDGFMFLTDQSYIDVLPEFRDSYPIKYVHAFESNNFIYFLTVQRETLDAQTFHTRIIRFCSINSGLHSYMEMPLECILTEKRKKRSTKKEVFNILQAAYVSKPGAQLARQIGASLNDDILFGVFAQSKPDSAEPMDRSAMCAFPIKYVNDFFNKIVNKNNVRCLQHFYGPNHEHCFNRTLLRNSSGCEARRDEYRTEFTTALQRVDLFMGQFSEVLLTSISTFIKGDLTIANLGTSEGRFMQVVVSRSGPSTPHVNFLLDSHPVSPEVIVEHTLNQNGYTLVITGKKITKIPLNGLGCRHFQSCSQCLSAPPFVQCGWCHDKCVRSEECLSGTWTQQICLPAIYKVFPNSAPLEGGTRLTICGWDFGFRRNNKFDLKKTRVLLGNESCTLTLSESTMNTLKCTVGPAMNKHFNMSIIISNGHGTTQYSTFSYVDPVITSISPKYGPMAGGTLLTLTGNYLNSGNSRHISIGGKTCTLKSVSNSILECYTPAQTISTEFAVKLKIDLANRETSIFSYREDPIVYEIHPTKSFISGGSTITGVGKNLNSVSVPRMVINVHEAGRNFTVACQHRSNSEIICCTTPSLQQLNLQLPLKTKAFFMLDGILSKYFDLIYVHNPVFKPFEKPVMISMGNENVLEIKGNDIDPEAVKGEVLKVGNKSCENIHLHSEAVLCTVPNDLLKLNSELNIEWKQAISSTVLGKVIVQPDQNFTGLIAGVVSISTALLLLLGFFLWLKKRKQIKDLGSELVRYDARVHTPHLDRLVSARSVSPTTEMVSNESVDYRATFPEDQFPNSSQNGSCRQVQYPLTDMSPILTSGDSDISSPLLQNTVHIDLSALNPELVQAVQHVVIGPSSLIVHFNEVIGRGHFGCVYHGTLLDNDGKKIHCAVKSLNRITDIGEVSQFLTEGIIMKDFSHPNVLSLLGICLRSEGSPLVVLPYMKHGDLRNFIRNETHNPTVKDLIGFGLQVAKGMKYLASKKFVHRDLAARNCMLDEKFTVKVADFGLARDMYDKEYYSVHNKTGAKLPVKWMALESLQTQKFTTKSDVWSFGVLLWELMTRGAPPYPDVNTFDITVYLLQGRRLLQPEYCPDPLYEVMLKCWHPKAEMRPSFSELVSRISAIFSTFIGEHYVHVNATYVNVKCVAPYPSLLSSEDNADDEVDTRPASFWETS
Chain of Fibroblast growth factor receptor 1 (Homo sapiens) (P11362 22-822 limits assumed): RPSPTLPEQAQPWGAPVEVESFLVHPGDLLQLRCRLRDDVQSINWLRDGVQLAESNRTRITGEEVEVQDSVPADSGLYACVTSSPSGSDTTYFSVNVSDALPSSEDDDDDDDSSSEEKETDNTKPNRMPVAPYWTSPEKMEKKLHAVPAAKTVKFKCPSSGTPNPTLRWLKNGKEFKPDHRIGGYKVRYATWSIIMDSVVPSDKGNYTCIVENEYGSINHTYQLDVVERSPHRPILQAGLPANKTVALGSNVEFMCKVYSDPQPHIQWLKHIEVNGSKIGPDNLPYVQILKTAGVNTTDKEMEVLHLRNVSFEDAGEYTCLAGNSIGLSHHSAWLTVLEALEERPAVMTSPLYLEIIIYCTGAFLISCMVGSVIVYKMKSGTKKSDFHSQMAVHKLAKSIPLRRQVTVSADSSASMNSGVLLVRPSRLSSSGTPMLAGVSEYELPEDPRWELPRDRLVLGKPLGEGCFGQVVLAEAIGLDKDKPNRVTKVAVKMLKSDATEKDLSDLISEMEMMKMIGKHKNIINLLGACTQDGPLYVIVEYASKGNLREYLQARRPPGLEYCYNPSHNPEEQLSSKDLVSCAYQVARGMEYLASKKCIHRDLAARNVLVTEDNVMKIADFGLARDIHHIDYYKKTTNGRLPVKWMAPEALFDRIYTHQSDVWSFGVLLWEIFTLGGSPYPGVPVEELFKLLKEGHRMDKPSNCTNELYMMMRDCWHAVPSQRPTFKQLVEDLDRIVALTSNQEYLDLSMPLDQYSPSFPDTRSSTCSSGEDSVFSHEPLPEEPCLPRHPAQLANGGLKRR
Chain of Vascular endothelial growth factor receptor 2 (Homo sapiens) (P35968 whole entry): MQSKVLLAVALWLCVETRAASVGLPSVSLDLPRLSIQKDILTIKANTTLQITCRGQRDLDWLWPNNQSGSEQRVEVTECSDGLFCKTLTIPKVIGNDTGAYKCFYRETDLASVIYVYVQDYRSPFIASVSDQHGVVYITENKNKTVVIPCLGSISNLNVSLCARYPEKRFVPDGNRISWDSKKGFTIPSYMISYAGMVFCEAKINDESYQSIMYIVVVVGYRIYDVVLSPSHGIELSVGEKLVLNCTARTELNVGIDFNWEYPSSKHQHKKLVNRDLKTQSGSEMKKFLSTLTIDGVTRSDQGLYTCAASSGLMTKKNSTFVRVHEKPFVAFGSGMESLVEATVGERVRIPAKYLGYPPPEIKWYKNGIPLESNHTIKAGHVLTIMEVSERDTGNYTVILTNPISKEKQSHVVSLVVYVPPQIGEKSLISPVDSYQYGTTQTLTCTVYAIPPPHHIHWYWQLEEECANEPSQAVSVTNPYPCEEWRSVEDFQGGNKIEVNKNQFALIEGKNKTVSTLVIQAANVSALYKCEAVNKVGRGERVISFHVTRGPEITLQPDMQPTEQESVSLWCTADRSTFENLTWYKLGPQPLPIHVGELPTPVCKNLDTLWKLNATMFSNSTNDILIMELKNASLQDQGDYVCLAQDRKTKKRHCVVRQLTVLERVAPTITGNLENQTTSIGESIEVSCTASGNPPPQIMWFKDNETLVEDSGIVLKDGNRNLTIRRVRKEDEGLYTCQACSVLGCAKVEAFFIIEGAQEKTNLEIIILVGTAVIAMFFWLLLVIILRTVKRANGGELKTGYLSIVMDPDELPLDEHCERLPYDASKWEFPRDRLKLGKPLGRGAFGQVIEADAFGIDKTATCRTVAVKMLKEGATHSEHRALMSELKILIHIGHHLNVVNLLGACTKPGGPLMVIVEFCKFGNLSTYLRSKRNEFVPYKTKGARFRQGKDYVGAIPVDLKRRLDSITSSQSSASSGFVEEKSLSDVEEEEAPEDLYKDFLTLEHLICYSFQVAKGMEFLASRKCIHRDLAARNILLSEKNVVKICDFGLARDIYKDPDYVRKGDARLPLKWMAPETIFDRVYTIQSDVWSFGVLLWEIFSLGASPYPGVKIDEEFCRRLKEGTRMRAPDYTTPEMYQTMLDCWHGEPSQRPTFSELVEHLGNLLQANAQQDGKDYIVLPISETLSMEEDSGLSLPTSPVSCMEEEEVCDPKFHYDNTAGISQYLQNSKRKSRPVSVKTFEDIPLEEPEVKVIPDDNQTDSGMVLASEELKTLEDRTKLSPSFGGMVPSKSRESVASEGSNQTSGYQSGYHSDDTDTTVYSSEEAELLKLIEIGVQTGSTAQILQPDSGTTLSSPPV

`Fc1ccc(-c2cnc3nnc(C(F)(F)c4ccc5ncccc5c4)n3n2)cc1`: the TGI result with MKN-45 is “Dose-dependent effect”. Besides, the inhibition (in general, how much of the control response was suppressed) was 32.1% in [1]; 12.8% in series [6]; 15.3% in series [12]; “Dose-dependent effect” in series [13]; 13.7% in series [15]; 11.5% in series [16]. In addition, the “Ratio IC50” value in series [2] is 10000; in [4] it was more than 10000; in series [5], 10000; in series [8], more than 10000; in series [9], more than 10000; in series [11] it was more than 10000. The “Ratio IC50” value in series [14], in series [18] and in series [19] was 10000 throughout. Moreover, the IC50 (in series [3]; in series [7]; with AGS; in series [17]; in the series on MDA-MB-231; in the series with NCI-H460) was more than 10 µM throughout. Also, the inhibition result in series [10] and in [20] was “Active” in each case.
